The source of these data is the RNAGym collection of RNA variant scans (doi:10.1126/science.aae0568).

Fewer inactive variants are shown than the library holds.

To fix the notation:
B1: tRNA (parent)
chain: GUUCCGUUGGCGUAAUGGUAACGCGUCUCCCUCCUAAGGAGAAGACUGCGGGUUCGAGUCCCGUACGGAACG

Variants of B1 are the subject of the data set. The data set is described as follows: yeast fitness relative to wild type (ratio to wild type); higher = fitter; tRNA-Arg(CCU), competitive growth, 37 C, YPD. The gist of the method: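 A pool of Saccharomyces cerevisiae strains, each with a tRNA-Arg(CCU) gene variant at the native genomic locus, was competed in YPD at 37°C for 24 hours across six parallel replicates. The variants had been chemically synthesised at a 3% per-site mutation rate over 69 sites, and gene amplicons before and after competition were read by 100-nucleotide paired-end sequencing. Darwinian fitness relative to wild type rested on changes in genotype frequencies. Genotypes required ≥ 100 starting reads, and estimates < 0.5 were set to 0.5.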
Consider C5G A37G C46G A57G, for which the yeast fitness was at most 0.5.
For the variant C5G A20C C27A G39A C61G, the yeast fitness was at most 0.5.
For C5G C11U G17A A20C C49G, the yeast fitness was at most 0.5.
The result for C5G A21C A45G reads 0.512.
The result for C5A U32C C60U C61G reads at most 0.5; that for C5G A37G C46G C61A, at most 0.5.
The same measure for C5G A40C G52A C62U: at most 0.5.
As to C5G C11U A42G C49U C66U G67A, the yeast fitness was at most 0.5.
The same measure for C5G A20G C34A A40U: at most 0.5; for C5G A14C G18A U19C A43G A45C C46U: at most 0.5.
The same measure for C5G C11A: 0.609.
The result for C5G A21G C22U reads 0.689; that for C5G A14U U16C G18A A21U A42G G68A, at most 0.5.
For the variant C5A U19C U26G A36C, the yeast fitness is 0.571.
Consider C5A U47A C55A G68A, for which the yeast fitness is at most 0.5.
The result for C5G C24G C30G C31U U35A A36U reads 0.755; that for C5G A20G A36C G63A, at most 0.5.
For C5G C11G G44A G50C U54C C61U A69U A70C, the yeast fitness was at most 0.5.
On to C5A U19A C66U, for which the yeast fitness turned out to be 0.66.
The result for C5G A20C C29G reads 0.538.
Take C5G C11A A20U C29A A37C: the yeast fitness was at most 0.5.
For C5G A37U C46U A69C, the yeast fitness is at most 0.5.
On to C5G C11A C29G C33U G50A, for which the yeast fitness is at most 0.5.
For the variant C5G A40C A70G, the yeast fitness was found to be 0.543.
With C5G C11U A37C C49U C60A C66G, the yeast fitness is 0.685.
The result for C5G A36C G41C reads at most 0.5; that for C5G A20G A40G G44A C46G A65C, at most 0.5; that for C5G A14U A37U A45C, at most 0.5.
The same measure for C5G C11A A14G G25C C29G A70G: at most 0.5; for C5G A14U U16C G18C U32A: 0.556; for C5G A21G C62U: 0.677.
The result for C5A U54C reads 0.722; that for C5G C22G C66U, at most 0.5; that for C5G C22A, 0.766.
As for C5G C22G, the yeast fitness amounted to 0.652.
The result for C5G C22U reads 0.72; that for C5G C22G C55G G63C, 0.679; that for C5G A42G A69C, 0.568.
The same measure for C5G C11A A14G G25C C29G C60U: at most 0.5.
The same measure for C5G A15U C29G U59G: at most 0.5; for C5G C24G C60G: 0.518; for C5G C11U A14U A37U A45C: at most 0.5.
Turning to C5G C11A A15G G18A C30G U54C, the yeast fitness was at most 0.5.
Take C5G C22A A42U G48A C62A: the yeast fitness is at most 0.5.
The same measure for C5G A14G G63C: at most 0.5; for C5G A20G C22G C29G: at most 0.5.
The same measure for C5G A14U C29U C33G A43U U54C: at most 0.5; for C5G A14G C24G A40U G48C C60U A69C: 0.601; for C5A U35C A57C: at most 0.5.
For the variant C5G C11U A37C A57G, the yeast fitness is at most 0.5.
The result for C5G A14U U28C C46G C61U reads at most 0.5.
The result for C5G C11U A42G C49U A70U reads 0.588; that for C5G C11U A37C A43G G50A, at most 0.5; that for C5G A36G A45G G51C C61A, at most 0.5.
The same measure for C5A U32A A36C: at most 0.5; for C5G C11U A37C C49U C60A: 0.557.
In the case of C5G A21C C29U C31G A43U A65U, the yeast fitness was at most 0.5.
The same measure for C5G A14C C29U C33G A65C: at most 0.5; for C5A U35G G41A G56A: at most 0.5.
On to C5G A20G, for which the yeast fitness was determined as 0.965.
The same measure for C5G A14U G67A: 0.612; for C5A U35G G68C: at most 0.5.
The same measure for C5G A43U A65C: 0.557; for C5G A40U G58C: 0.732.
Consider C5G A20U C66U A69U, for which the yeast fitness is at most 0.5.
As to C5G A20G U53A G67A, the yeast fitness is at most 0.5.
The same measure for C5G A15G U16A A20G U28A C30A C33A A36U A65U A69C: at most 0.5; for C5G: 0.992; for C5G A37C C61U: at most 0.5.
The same measure for C5G C11G A15U C55A: at most 0.5.
As for C5A U35G, the yeast fitness was 0.636.
The result for C5A U35A reads 0.73; that for C5G A14C A37G G52U C62G, at most 0.5.
The result for C5G A40G U54A reads 0.579.
For the variant C5G A14C C29A C31G U54A, the yeast fitness was found to be 0.638.
The same measure for C5G A14C C29A C31G U54G: at most 0.5; for C5G A36U G52C G67U A69U: at most 0.5.
Take C5A U47C G51A A65C: the yeast fitness is at most 0.5.
The result for C5G A15U G44C G50A U54A reads at most 0.5; that for C5G C11U C61G, at most 0.5; that for C5G A20G C30A C34G, at most 0.5.
The result for C5G A36G G68U reads 0.525; that for C5G A36G G68C, 0.596.
The result for C5G C22U U26C reads at most 0.5; that for C5G C22U A36G A65C, at most 0.5; that for C5G A42G C60G C61G, 0.669.
Consider C5G C11U G48C C49A A57C, for which the yeast fitness is at most 0.5.
The same measure for C5G A14G C27G: at most 0.5.
The same measure for C5G C22A A42C: at most 0.5; for C5G A15U C24A: 0.654; for C5G A15G A36G A45C G50U: at most 0.5.
The same measure for C5G C22U C27U A36G A69C: at most 0.5; for C5G A70G: 0.848.
Take C5G A21C A45U C46U: the yeast fitness was at most 0.5.
Turning to C5G A21G U26C C27G G48C G67A, the yeast fitness was 0.531.
The same measure for C5G C11U A70C: at most 0.5.
The result for C5G A15G U16A A20G U28A C30A C33A A36U A70U reads at most 0.5; that for C5G C22U A57G, at most 0.5.
Take C5G A15G C27G C30A: the yeast fitness was at most 0.5.
The result for C5G A15U C30A C31A C49U C66G reads at most 0.5; that for C5G A57G, 0.882; that for C5G A57U, 0.735.
The same measure for C5A U28G A65U: at most 0.5; for C5G A21C C33U: 0.535; for C5G A21C C33G: at most 0.5.
Take C5A U19A G38C A57C C62U: the yeast fitness was at most 0.5.
The same measure for C5G A20C C31A: 0.55; for C5G A14C A37G C46U G68C: at most 0.5.
As for C5G C22A U26C C33G U35A, the yeast fitness is at most 0.5.
The result for C5G A43G G56A C61G C62A reads at most 0.5.
The result for C5G C11U A37C U64C reads 0.609; that for C5G C24U, 0.893; that for C5G C11G C62U, at most 0.5.
The result for C5G C11A A21G reads 0.581.
Regarding C5G C11G A70U, the yeast fitness was at most 0.5.
The result for C5G A15U C46U reads 0.594; that for C5G A21U C29U A37U A43G C66G, at most 0.5; that for C5A U26A C31A C49U, at most 0.5.
Take C5G C24G A45C A70U: the yeast fitness was at most 0.5.
C5G C11U A42G C49U A69C A70G: the yeast fitness was at most 0.5.
As for C5G A15G C27G U28A U32A A45G C46U, the yeast fitness was determined as 0.573.
The result for C5G C22G C31A C49G G63C A69U reads at most 0.5; that for C5G A14U G38C G39C C61U, at most 0.5.
The result for C5G C22U U28G U54C A65G reads at most 0.5; that for C5G A14C U16A C30U G38C G41C C66U, at most 0.5; that for C5G C11G A15U A70U, at most 0.5.
The result for C5G A15G A36G A43G reads 0.593; that for C5G A20C U28C C29A A36U A40U C49G, at most 0.5.
C5G A40G A57G: the yeast fitness was at most 0.5.
The same measure for C5G C24U C31A: at most 0.5; for C5G A20G A42U: 0.66; for C5G C22A A43G: 0.557.
The same measure for C5G C11U U19C G41C: 0.536.
The same measure for C5G A15G U16A A20G U28A C30A C33A A36U G63A A69C: at most 0.5; for C5G A15G C66U: at most 0.5.
Take C5G A14C: the yeast fitness was 0.625.
The result for C5G A14U reads 0.607; that for C5G A14C C31G, at most 0.5; that for C5G A36G A43U A69C, 0.655.
The result for C5G A20G C22G C29G G63C A69U reads 0.527.
For the variant C5A U19A G38C U53C C61G G67A A69C, the yeast fitness was at most 0.5.
The result for C5G A15G U16A A20G U28A C30A C33A A36U A69U reads at most 0.5; that for C5G A15G U16A A20G U28A C30A C33A A36U A69C, 0.578; that for C5G A14C A37G C62G, 0.561.
The same measure for C5G A20G A40G G44A C46G A70C: at most 0.5.
In the case of C5G A42G A70C, the yeast fitness stood at 0.805.
The result for C5G A14C C29A C31G U54A A70G reads 0.531.
The same measure for C5G A57G C66A: 0.564.
The same measure for C5G C11U C30U A36C G58A G67C: at most 0.5; for C5A U35C G44A G48C C55G C66G: at most 0.5.
As to C5G C11G C24U C62A, the yeast fitness came out at 0.584.
The same measure for C5G C11G A14U A15U G56A U59G: at most 0.5.
Consider C5G A15U G41A G58A, for which the yeast fitness was at most 0.5.
The result for C5G A20U C46A A57U reads at most 0.5.
As to C5G A43U G48C, the yeast fitness amounted to 0.602.
The same measure for C5G A20U C46U: 0.601; for C5G A14U C49U C61U: at most 0.5; for C5G A20U C30U C62U: at most 0.5.
The result for C5G A69U reads 0.894; that for C5G A69G, 0.902.
Consider C5G A69C, for which the yeast fitness stood at 0.932.
For the variant C5A U32G C49G, the yeast fitness was at most 0.5.
The same measure for C5G A21G U59A A69C A70C: at most 0.5.
The same measure for C5G A14C G18A C49U: at most 0.5; for C5G A37G G41C: at most 0.5; for C5G A21G U32C C62U A65U G68A: at most 0.5.
The result for C5G A37C G51C A57G reads 0.598.
